Experimental data published in PubChem BioAssay.
Inconclusive results are not listed.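 How the source made its calls, unless noted: active means RAM network inhibition above 8.4% in each of two replicates, 3 SD over the compound average; inconclusive means above 8.4% inhibition in only one replicate; inactive means 8.4% inhibition or less in each replicate.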

Legend:
[1] = OD615 S. cerevisiae growth inhibition, permissive medium, pilot counter-assay, permissive growth control for S. cerevisiae lifespan shortening project (AID 705;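 active means growth inhibition above 25% in both replicates, a cutoff set 3 SD above the mean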); settings: OD615, 24 h, at 10 µM, active compounds read high
Summary of the method: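 System: Engineered DeaD yeast | Buffer or medium: SC raffinose/galactose permissive medium | Incubation: Cells pre-grown 4 h, then 24 h compound exposure, 30 °C humidified | Measured by: Absorbance (optical density) at 615 nm | Read-out: Reduction in yeast growth (OD615)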

[2] = Restrictive medium S. cerevisiae growth inhibition, OD615, pilot screen of yeast lifespan reduction project, restrictive growth control (AID 706;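 active means growth inhibition above a set limit, 3 SD over mean compound inhibition, in both replicates, cut at about 43% in these data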;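 further: modified DeaD lifespan yeast strain shifted to restrictive glucose medium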); settings: OD615, 48 h, at 10 µM, active compounds read high
Summary of the method: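 Material: modified S. cerevisiae; Medium: glucose-based CSMM-D restrictive medium; Compound dosing: one concentration, 10 µM final, 0.25% DMSO; Incubation: 48 h compound exposure at 30 °C; Measured by: OD615.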

[3] = viability gain of MRP-1-high H69AR cells under doxorubicin, pilot screen, MRP-1 activator project, CellTiter-Glo, duplicate (AID 807;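 active means viability increase at or above a cutoff of the median across tested compounds plus 3 SD, cut at about 8.5% in these data, passing the limit was not always enough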;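 further: compound pretreatment 18-22 h then 72 h combined with doxorubicin; 0% = doxorubicin alone and 100% = vehicle without doxorubicin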); settings: H69AR viability with doxorubicin, CellTiter-Glo luminescence; at 10 µM; active compounds read high
[4] = growth suppression of beta-catenin knockout HCT116, pilot screen, human colon tumor cells (AID 823;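 active means cell viability at or below a set limit in both duplicate runs, the limit being the all-compound median minus 4 SD, cut at about 23% in these data, passing the limit was not always enough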;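 further: 0% = wells killed by 20 µM Hyamine and 100% = untreated DMSO cell wells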); settings: CellTiter-Glo, 60 h, at 10 µM, active compounds read low
[5] = growth suppression of PTEN-deleted HCT116, pilot screen, cell-based, HCT116 clonal line, CellTiter-Glo (AID 824;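 active means viability at or below 27.92% in each of two runs, the all-compound median minus 4 SD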;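 further: 0% = 20 µM Hyamine control and 100% = vehicle cell control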); settings: 60 h, at 10 µM, active compounds read low
[6] = inhibitors of the yeast RAM network, pilot screen, dse1pr::URA3 reporter, 5-FOA selection (AID 869;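 active means inhibition over a set limit, the all-compound mean plus 3 SD, in both replicate runs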;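 further: 0% = DMSO wells with no growth and 100% = 10 µM 1-NA-PP1 with full growth; RAM network block rescues cells from 5-FOA so hits raise OD615 growth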); settings: S. cerevisiae dse1pr::URA3 5-FOA growth, OD615, 2 d; at 10 µM; active compounds read high; strain carries analog-sensitive mutant Cbk1 kinase
[7] = RAM signaling pathway blockade in yeast – S. cerevisiae, Pdr1DBD-CYC8 efflux-inhibited sensitized strain, primary screen (AID 1298);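 further: 0% = DMSO untreated cells without growth and 100% = 10 µM 1-NA-PP1 full growth; higher means more yeast growth rescued from 5-FOA killing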; settings: S. cerevisiae cbk1-as DSE1-URA3 strain, 5-FOA growth OD615, 2 d; at 50 µM; active compounds read high

O=C1c2ccccc2C(Nc2ccc(S(=O)(=O)N3CCCCC3)cc2)N1c1ccccn1 (stereo not given)
inactive: growth inhibition [1] -3.39% | growth inhibition [2] -7.4% | viability increase [3] -4.22% | viability [4] 67.8% | viability [5] 65.4% | inhibition [6] 2.17% | RAM network inhibition [7] 3.68%

Cc1cc(NC(=O)CN2CCCCC2C)nc2c1c(=O)oc1ccccc12 (stereo not given)
inactive: growth inhibition [1] 4.45% | growth inhibition [2] -0.735% | viability increase [3] -0.4% | viability [4] 102% | viability [5] 95.9% | inhibition [6] 1.36% | RAM network inhibition [7] 0.77%

CC(C)CNS(=O)(=O)c1ccc(S(=O)(=O)N2CCN(CCC#N)CC2)cc1
inactive: growth inhibition [1] -11.7% | growth inhibition [2] -4.15% | viability increase [3] -0.2% | viability [4] 99.6% | viability [5] 103% | inhibition [6] 0.85% | RAM network inhibition [7] -0.19%

COc1cccc(-n2nnc3c(=O)n(Cc4cccc(C)c4)cnc32)c1
inactive: growth inhibition [1] -8.22% | growth inhibition [2] -5.66% | viability increase [3] 0.31% | viability [4] 104% | viability [5] 89.7% | inhibition [6] 0.335% | RAM network inhibition [7] 5.49%

CCN(CC)CCCNC(=O)C1c2ccccc2C(=O)N(C)C1c1ccc(OC)cc1 (stereo not given)
inactive: growth inhibition [1] -23% | growth inhibition [2] -20.7% | viability increase [3] 0.37% | viability [4] 96.5% | viability [5] 97.3% | inhibition [6] 3.1% | RAM network inhibition [7] 2.54%

CN(CCNC(=O)C1CC(=O)N(C2CCCC2)C1)Cc1ccccc1 (stereo not given)
inactive: growth inhibition [1] -2.86% | growth inhibition [2] 0.485% | viability increase [3] -0.98% | viability [4] 98.6% | viability [5] 98.3% | inhibition [6] 0.74% | RAM network inhibition [7] 0.52%

O=C(C1CC1)N1CCc2cc(Br)cc(S(=O)(=O)NCc3ccc4c(c3)OCO4)c21
inactive: growth inhibition [1] -4.48% | growth inhibition [2] -5.21% | viability increase [3] -1.52% | viability [4] 87.1% | viability [5] 86.1% | inhibition [6] 1.23% | RAM network inhibition [7] 5.72%

CCCOc1ccc(N2C(=O)CC(N3CCN(c4ccccc4OC)CC3)C2=O)cc1 (stereo not given)
inactive: growth inhibition [1] 0.31% | growth inhibition [2] -41.2% | viability increase [3] 0.03% | viability [4] 97.6% | viability [5] 90.8% | inhibition [6] 2.04% | RAM network inhibition [7] 5.49%

COc1ccc(Cl)cc1C(=O)NCC(C)C
inactive: growth inhibition [1] 6.51% | growth inhibition [2] 8.17% | viability increase [3] -0.38% | viability [4] 95.7% | viability [5] 90.4% | inhibition [6] 2.71% | RAM network inhibition [7] 4.05%

CCOC(=O)C(C)Sc1nnc(Cc2cc(=O)[nH]c(=O)[nH]2)n1-c1cccc(OC)c1 (stereo not given)
inactive: growth inhibition [1] -8.94% | growth inhibition [2] -10% | viability increase [3] 0.04% | viability [4] 101% | viability [5] 96.9% | inhibition [6] 0.395% | RAM network inhibition [7] -1.47%

Cn1c(C(=O)NC2CCCC2)cc2c(=O)n(C)c3ccccc3c21
inactive: growth inhibition [1] -12.6% | growth inhibition [2] 3.59% | viability increase [3] -2.84% | viability [4] 84.3% | viability [5] 87.4% | inhibition [6] 1.21% | RAM network inhibition [7] 7.72%

CN(CCO)c1ncnc2nc[nH]c12
inactive: growth inhibition [1] -10.4% | growth inhibition [2] -7.77% | viability increase [3] 0.3% | viability [4] 104% | viability [5] 93.2% | inhibition [6] 1.36% | RAM network inhibition [7] 1.71%

CN(C)CCNC(=O)c1ccc2c(c1)N(Cc1ccc(F)cc1)CCS2
inactive: growth inhibition [1] -2.46% | growth inhibition [2] 0.095% | viability increase [3] -6.05% | viability [4] 47.8% | viability [5] 55.1% | inhibition [6] 0.835% | RAM network inhibition [7] 0.57%

CN(CCNC(=O)C1(O)c2ccccc2NC(=O)N1c1ccccc1)Cc1ccccc1 (stereo not given)
inactive: growth inhibition [1] -15.6% | growth inhibition [2] -17.7% | viability increase [3] -2.03% | viability [4] 95.8% | viability [5] 93.2% | inhibition [6] 0.43% | RAM network inhibition [7] 2.02%

Brc1ccccc1OCCCN1CCOCC1
inactive: growth inhibition [1] -11.7% | growth inhibition [2] -9.51% | viability increase [3] 1.1% | viability [4] 97.8% | viability [5] 98.2% | inhibition [6] 1.48% | RAM network inhibition [7] 4.22%

Fc1ccc(-n2[nH]nnc2=S)cc1N1CCCC1
inactive: growth inhibition [1] -3.75% | growth inhibition [2] 3.59% | viability increase [3] -1.28% | viability [4] 104% | viability [5] 99.6% | inhibition [6] -0.32% | RAM network inhibition [7] -2.49%

CC(=O)N1CCC2(CC1)C(C#N)=C(N)Oc1n[nH]c(C)c12
inactive: growth inhibition [1] -6.98% | growth inhibition [2] 14.8% | viability increase [3] 0.18% | viability [4] 97.9% | viability [5] 98.2% | inhibition [6] 1.04% | RAM network inhibition [7] 6.55%

CC1CCCC(NC(=O)CN(C)S(=O)(=O)c2cccc3cccnc23)C1C (stereo not given)
inactive: growth inhibition [1] -10.9% | growth inhibition [2] -18.7% | viability increase [3] -3.62% | viability [4] 98.7% | viability [5] 88.4% | inhibition [6] 0.34% | RAM network inhibition [7] 3.61%

Cc1cccc(NC(=O)Cn2cnc3sc(C)c(S(=O)(=O)N4CCC(C)CC4)c3c2=O)n1
inactive: growth inhibition [1] -9.9% | growth inhibition [2] -17.3% | viability increase [3] -1.12% | viability [4] 95.2% | viability [5] 99.1% | inhibition [6] 2.16% | RAM network inhibition [7] 9.71%

Cc1ccccc1-n1c(Cn2c(=O)sc3ccccc32)nnc1SCC(=O)NCC1CCCO1 (stereo not given)
inactive: growth inhibition [1] -3.68% | growth inhibition [2] -12.2% | viability increase [3] 0% | viability [4] 100% | viability [5] 97.9% | inhibition [6] 0.82% | RAM network inhibition [7] 3.19%

CC(=O)Nc1ccc(C(=O)c2ccccc2)cc1
inactive: growth inhibition [1] 8.43% | growth inhibition [2] 6.52% | viability increase [3] -1.14% | viability [4] 95.4% | viability [5] 92.5% | inhibition [6] 0.97% | RAM network inhibition [7] 0.62%

Cn1c(=O)c2c(nc(SCCN3CCOCC3)n2Cc2ccccc2Cl)n(C)c1=O
inactive: growth inhibition [1] -14.9% | growth inhibition [2] 1.19% | viability increase [3] -5.35% | viability [4] 91.8% | viability [5] 94.9% | inhibition [6] 0.27% | RAM network inhibition [7] 5%

CCOC(=O)C1CCCN(C(=O)c2ccc(CS(=O)(=O)c3ccc(C)cc3)o2)C1 (stereo not given)
inactive: growth inhibition [1] -0.315% | growth inhibition [2] -6.29% | viability increase [3] -2.78% | viability [4] 110% | viability [5] 101% | inhibition [6] 1.16% | RAM network inhibition [7] 3.23%

CCc1ccc(NC(=O)c2cnc3n(c2=O)CCS3)cc1
inactive: growth inhibition [1] -1.06% | growth inhibition [2] 0.895% | viability increase [3] -2.9% | viability [4] 95.2% | viability [5] 85.9% | inhibition [6] 2.82% | RAM network inhibition [7] 0.15%

O=C(O)CSCC(=O)c1ccccc1
inactive: growth inhibition [1] -6.96% | growth inhibition [2] -1.74% | viability increase [3] 0.58% | viability [4] 107% | viability [5] 101% | inhibition [6] 1.15% | RAM network inhibition [7] -0.89%
